Compound activity deposited in PubChem by The Scripps Research Institute Molecular Screening Center.
The list is not random: actives were taken first. Their share in the collection is about 2%.
MBD2 inh: MBD2-methylated oligo binding inhibition; Q9UBB5; 0.31% of 370,000 active; AID 686964; TR-FRET, MBD2 binding to methylated oligonucleotide; inhibition, % at 4.4 µM; in the data active means inhibition above about 13%
TCR CD3 inh: inhibitors of human TCR-CD3 interaction | TAMRA-labeled TCR probe fluorescence, biochemical | inhibition, % at 9.4 µM | 0.37% of 360,000 active | AID 651800; in the data active means inhibition above about 19%;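 further: recombinant mutant TCR 2C K166C tagged with TAMRA read by polarization; 0% = receptor in buffer alone and 100% = receptor with positive control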
UHRF1 binding: blocks human UHRF1 binding to methylated DNA; Q96T88; UHRF1 binding to methylated oligo, TR-FRET; inhibition, % at 4.4 µM; 0.75% of 370,000 active; AID 687016;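 further: UHRF1 SRA domain binding a hemimethylated CpG hairpin DNA probe; 0% = median of test compound wells and 100% = reference inhibitor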
Target sequence (Q96T88 whole entry, looked up, the tested form may be a part): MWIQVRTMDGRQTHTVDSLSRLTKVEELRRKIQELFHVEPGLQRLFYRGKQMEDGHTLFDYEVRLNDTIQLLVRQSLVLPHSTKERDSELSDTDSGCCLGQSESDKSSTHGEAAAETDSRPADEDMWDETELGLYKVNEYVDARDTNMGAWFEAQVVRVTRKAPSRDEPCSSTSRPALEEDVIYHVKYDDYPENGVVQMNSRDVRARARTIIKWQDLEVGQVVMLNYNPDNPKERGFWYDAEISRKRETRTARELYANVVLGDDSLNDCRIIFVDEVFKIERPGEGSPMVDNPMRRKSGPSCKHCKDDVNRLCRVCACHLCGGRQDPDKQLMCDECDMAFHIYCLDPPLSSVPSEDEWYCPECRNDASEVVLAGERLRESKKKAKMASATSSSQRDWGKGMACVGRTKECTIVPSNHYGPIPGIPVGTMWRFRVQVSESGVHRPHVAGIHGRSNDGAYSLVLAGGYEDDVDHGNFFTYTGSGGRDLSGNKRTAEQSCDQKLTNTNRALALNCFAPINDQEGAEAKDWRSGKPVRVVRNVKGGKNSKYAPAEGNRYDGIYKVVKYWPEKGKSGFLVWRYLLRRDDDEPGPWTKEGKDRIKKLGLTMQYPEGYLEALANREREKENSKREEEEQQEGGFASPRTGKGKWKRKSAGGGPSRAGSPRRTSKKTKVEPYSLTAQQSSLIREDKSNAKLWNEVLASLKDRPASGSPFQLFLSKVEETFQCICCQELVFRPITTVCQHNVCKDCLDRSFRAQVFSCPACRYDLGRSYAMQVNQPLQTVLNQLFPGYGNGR
ARFGAP1 inh: rat ARFGAP1 inhibition; Q62848; Arfgap1-stimulated ARF1 GTP hydrolysis, GDP FP detection; inhibition, % at 16.5 µM; 0.26% of 360,000 active; AID 651572;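 active means inhibition above a per-plate limit, mean inhibition of low control wells plus 3 SD, cut at about 25% in these data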;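 further: 0% = DMSO wells with enzyme and 100% = wells lacking Arfgap1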
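Material: rat Arfgap1 catalytic domain, aa 1-136; also added: human ARF1(Δ1-17)-GTP substrate; compound dosing: one concentration, 16.5 µM, DMSO 1.26%; incubation: GTP hydrolysis reaction 2 h at 25 °C; measured by: Tracer-displacement fluorescence polarization with EDTA stop, 620/688 nm; evaluation: % inhibition from polarization; repeats: one replicate per compound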
ASAP1 inh: ASAP1 ArfGAP inhibition | ASAP1-stimulated ARF1 GTP hydrolysis, GDP FP detection | inhibition, % at 16.5 µM | 0.19% of 360,000 active; in the data active means inhibition above about 25%;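 further: 0% = vehicle with enzyme and substrate and 100% = no enzyme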
LEDGF integ inh: blocks HIV-1 LEDGF/p75-dependent DNA integration. 0.64% of 370,000 active. TR-FRET IN-LEDGF/p75 DNA integration, Eu/Cy5. inhibition, % at 3.7 µM. AID 743269;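 active means inhibition above the screen-wide mean plus 3 SD, cut at about 13% in these data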;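 further: signal is the Cy5 over europium emission ratio at 671 and 618 nm; 0% = plate median of compound wells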
UHRF1 ctr MBD2: UHRF1 methyl-oligo binding inhibition as MBD2 counter-screen; shares compounds with MBD2 inh; UHRF1 binding to methylated oligonucleotide, TR-FRET; inhibition, % at 4.4 µM; 25% of 1,000 active;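 further: UHRF1 SRA domain binding a labeled hemimethylated CpG hairpin DNA; 0% = vehicle only and 100% = reference inhibitor with vehicle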
MBD2 DBD conf: confirmation of human MBD2-DBD methylated oligonucleotide binding inhibitors; shares compounds with MBD2 inh; TR-FRET MBD2-DBD binding to methylated oligonucleotide; inhibition, % at 4.4 µM; 26% of 1,000 active; in the data active means inhibition above about 14%
Numbers without * were called inactive; / = no result shown. Unless noted, no stated cut-off is given here; in the data, active means inhibition above about 21%; inactive means the rest.

SMILES	MBD2 inh	TCR CD3 inh	UHRF1 binding	ARFGAP1 inh	ASAP1 inh	LEDGF integ inh	UHRF1 ctr MBD2	MBD2 DBD conf
COC(=O)[C@H](CC(C)C)N(CCCc1cn(CC2CCCCC2)nn1)S(=O)(=O)c1ccccc1Br	3	/	-1	/	/	-5	/	/
CCn1c(Cc2cccs2)nnc1SCC(=O)Nc1ccc(Cl)cc1C	1	/	3	/	/	-1	/	/
COc1ccc(CCCNC(=O)C2CCC(=O)N(CC3CCCCC3)C2)cc1 (stereo not given)	7	-1	2	16	7	-4	/	/
CCCCN(C(=O)c1c(C)noc1C)c1c(N)n(CCCC)c(=O)[nH]c1=O	-1	5	-1	0	7	-1	/	/
Cc1ccc(CNC(=O)C2CCN(c3nnc(N4CCCC4=O)s3)CC2)cc1	1	3	-1	5	8	1	/	/
NC(=NCc1ccccc1)NC(=O)OCc1ccccc1	2	/	-3	/	/	1	/	/
CCCSc1nc(C)c(-c2csc(C(C#N)=C3CCCC3)n2)cc1C#N	16*	-3	17	1	-1	2	7	6
COc1ccc(NC(=O)CSc2nc(C3CC3)nc3ccccc23)c(OC)c1	-4	0	-1	-3	-6	-1	/	/
CCCCCCOC(=O)Cc1c(C)nc(-c2ccccc2)[nH]c1=O	13*	2	15	6	12	-4	3	2
C[C@@H]1CN([C@@H](C)CO)C(=O)CCCn2cc(nn2)CO[C@H]1CN(C)C(=O)c1ccc(N2CCN(C)CC2)cc1	-4	-6	0	0	7	-3	/	/
CCCCC(=O)Nc1cccc(C(C)O)c1 (stereo not given)	-1	-3	0	11	7	-6	/	/
CCN(CC)C(=O)C1=C(C)N(CCCN2CCCC2=O)C(=O)C(CC(=O)NCCc2ccccn2)C1 (stereo not given)	4	-9	1	-5	-1	2	/	/
Nn1c(-c2ccc(O)cc2)nnc1-c1ccc(O)cc1	23*	-2	2	-10	-3	2	5	3
CCCc1ccc(C(=O)NNC(=O)c2ccc(Br)cc2)cc1	15*	4	2	-3	12	2	8	10
CCC(=O)N(C)C[C@@H]1Oc2cc(Br)ccc2S(=O)(=O)N([C@@H](C)CO)C[C@@H]1C	3	-1	1	-2	5	-2	/	/
O=C(O)CCCCC1CCSS1 (stereo not given)	22*	10	48*	-8	12	1	36*	16*
Cc1ccc2nc(-c3ccc(NC(=O)CN(c4ccccc4C)S(C)(=O)=O)cc3)sc2c1	-4	6	-2	14	10	-2	/	/
CCn1c(SCC(=O)c2ccc(O)c(O)c2)nnc1-c1ccc(C)cc1	15*	2	44*	5	-13	6	14	5
COc1ccc(N(CC(C)C)S(=O)(=O)c2nnc(NC(=O)c3ccco3)s2)cc1	1	8	-1	5	-4	2	/	/
COc1ccc(NC2CCCN(C(=O)c3ccc(CSC)o3)C2)cc1OC (stereo not given)	6	-7	-2	0	1	-3	/	/
COCCNC(=O)C1(C)CCN(C(=O)COc2ccc(Cl)cc2Cl)C1 (stereo not given)	2	0	2	11	-4	-1	/	/
COc1ccc(Cc2nnc(NC(=O)CS(=O)(=O)c3ccc(C)cc3)s2)cc1OC	22*	-2	-2	-10	5	0	8	1
O=C(NNC(=O)c1csc(N2CCOCC2)n1)c1cccnc1	-3	9	-1	-4	8	-2	/	/
CC1(c2nnnn2Cc2ccccc2)CCC(=O)N1CCc1ccccc1F (stereo not given)	15*	-10	22*	12	-8	-3	13	6
CC1=NN(c2ccc(F)cc2)C(=O)C1C(c1cccc(O)c1)c1c(C)[nH]n(-c2ccc(F)cc2)c1=O (stereo not given)	19*	3	19	16	2	39*	2	-1
SMILES	MBD2 inh	TCR CD3 inh	UHRF1 binding	ARFGAP1 inh	ASAP1 inh	LEDGF integ inh	UHRF1 ctr MBD2	MBD2 DBD conf
CCc1nc2c(OCC=C(C)C)cccn2c1N(C)C(=O)c1ccc(OC)cc1	4	1	-2	3	-14	0	/	/
Cc1cc(C(=O)N2CCC2(C)C(=O)Nc2cc(C(C)(C)C)nn2C)nn1C (stereo not given)	2	4	3	-10	-1	3	/	/
CCC(=O)N1Cc2cc(C(=O)NCC(F)(F)F)nc(-c3cccc(-c4cncnc4)c3)c2[C@H]1CCO	14*	0	26*	1	12	8	2	3
COc1ccc(CCNC(=O)c2cc(-c3ccco3)nc3ccccc23)cc1	17*	5	21*	0	-9	9	15	11
CC(=O)Nc1sc2c(c1-c1nc3ccccc3s1)CCCN(C(C)C)C2	50*	/	28*	/	/	3	35*	55*
Cc1cccc(CN2CCN(C3CN(Cc4cn(Cc5ccc(Cl)cc5)nn4)S(=O)(=O)C3)CC2)c1 (stereo not given)	13*	-8	15	11	-3	-4	6	5
CN(C)CCN1CCN(C2CN(Cc3cn(Cc4ccccc4)nn3)S(=O)(=O)C2)CC1 (stereo not given)	15*	-2	20	-6	8	-2	6	8
Cc1ccc(S(=O)(=O)N2CCOCC2)cc1NC(=O)Cn1c(=O)ccn(Cc2ccccc2)c1=O	14*	0	-3	-9	0	1	7	1
CC(C)(Oc1ccc(F)cc1)C(=O)OCC(=O)c1ccc(S(C)(=O)=O)cc1	36*	2	-1	-11	-9	2	6	2
Cc1cccc(C(=O)Nc2ccc(C(=O)/C=C/c3cccnc3)cc2)c1	0	-6	0	8	5	2	/	/
Cc1noc(C)c1Cn1nc(C(=O)O)c2ccccc2c1=O	32*	8	1	-2	-13	7	3	1
Cc1nnc2n(-c3ccccc3)c(=O)c3c4c(sc3n12)CC(C)CC4 (stereo not given)	1	6	-1	-6	1	2	/	/
Cc1ccc(-c2nc3ccc(C)cn3c2Cc2ccccc2C(F)(F)F)cc1	-2	0	3	0	9	4	/	/
COc1ccc(NC(=O)CN(C)C(=O)c2cccc(-n3cccc3)c2)cc1	33*	11	58*	0	-2	5	43*	38*
N#CCC[C@H]1CC[C@]2(CCCN(C(=O)C3CCCCC3)C2)O1	-5	/	0	/	/	4	/	/
COc1cc2cc(C(=O)N(C)C3CCS(=O)(=O)C3)[nH]c2cc1OC (stereo not given)	15*	2	2	-18	7	2	6	1
COc1ccc(NC(=O)c2noc3c2CCC3)cc1	13*	7	31*	5	0	5	17	8
COc1ccc(C=O)c(OCc2cn(CC(=O)c3ccc(O)cc3)nn2)c1	14*	-5	23*	6	2	3	12	8
